Test results from ChEMBL document CHEMBL1125313, “Analogs of Ac-CCK-7 incorporating dipeptide mimics in place of Met28-Gly29” (J Med Chem, 1992).
Starred links: 1 amine or outer side, 2 acyl side, 3 side chain; linkers in the order of their positions; H or OH if unused. Non-standard residues stand in square brackets, D forms with d. Residues, ends and D or L forms follow the SMILES beside them. Phe(4-SO3H) = N[C@@H](Cc1ccc(S(=O)(=O)O)cc1)C(=O)O; X3 = O=C(C[C@@H]1CCCC[C@@H]1N[*:1])[*:2]; X5 = O=C(C[C@H]1CCCC[C@@H]1N[*:1])[*:2]; X1 = Cc1c(N[*:1])cccc1C(=O)[*:2]; X4 = Cc1ccc(N[*:1])cc1C(=O)[*:2]; 3Abz = Nc1cccc(C(=O)O)c1; 4Abz = Nc1ccc(C(=O)O)cc1; CO = O=C([*:1])[*:2]; Ahx = NCCCCCC(=O)O; Ava = NCCCCC(=O)O; GABA = NCCCC(=O)O; βAla = NCCC(=O)O

What was measured:
Rattus norvegicus [1] = test: Compound was evaluated for its ability to suppress food intake in one of two meal-fed rats after intraperitoneal administration of 320 ug/kg; type: functional
In short: (§1)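 Male Sprague-Dawley rats fed in one of two meal models, peptide ip. In "1-2-1" model, rats trained 4 days to eat ground chow 9–10 a.m. and 12–1 p.m., dosed 15 min before first meal, groups of 5–6. Or rats fasted 17 h overnight, given vehicle (100% DMSO) or peptide ip, 0.33 mL/kg, food weighed after 1 h, groups of 5–7. First-hour intake as % of control. ED50 from log-probit analysis; t-test versus controls.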

[2] = biological target: T1, Cholecystokinin receptor type A (Rattus norvegicus, UniProt P30551); test: The compound was tested in vitro for inhibition of specific [3H]propionyl-CCK-8 binding to Cholecystokinin type A receptor in rat pancreatic membranes; type: cell membranes, Membrane
T1 sequence (P30551 whole entry): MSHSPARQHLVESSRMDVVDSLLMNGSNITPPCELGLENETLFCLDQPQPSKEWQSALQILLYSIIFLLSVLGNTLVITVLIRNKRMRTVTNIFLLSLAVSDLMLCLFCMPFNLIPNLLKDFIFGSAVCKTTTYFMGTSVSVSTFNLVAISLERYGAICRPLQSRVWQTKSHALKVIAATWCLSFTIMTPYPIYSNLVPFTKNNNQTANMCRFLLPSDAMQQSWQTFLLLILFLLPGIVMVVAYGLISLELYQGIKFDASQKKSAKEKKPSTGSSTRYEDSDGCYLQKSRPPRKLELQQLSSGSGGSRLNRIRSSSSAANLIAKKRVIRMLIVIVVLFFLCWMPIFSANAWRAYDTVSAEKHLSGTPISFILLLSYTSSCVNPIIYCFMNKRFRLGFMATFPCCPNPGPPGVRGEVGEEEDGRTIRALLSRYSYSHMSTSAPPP
In short: (§2)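 Fresh pancreas from fasted rats homogenized at 0 °C in 10 mM HEPES, 130 mM NaCl, 5 mM MgCl2, pH 7.4. Pellet (48000g) resuspended in same buffer plus PMSF and bacitracin, ~0.100 mg protein per 1 mL. Incubated 30 min at 25 °C with 0.15 nM (final) [propionyl-3H]CCK-8. Filtered on GF/B and counted. Nonspecific binding with 1 μM CCK-8. IC50 by log-probit; actives confirmed in duplicate.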

Rattus norvegicus [3] = test: Dose which caused 50% inhibition of the control intake was determined by log-probit analysis after intraperitoneal administration; type: functional; settings: ip; in short: as §1
[4] = biological target: T2, Gastrin/cholecystokinin type B receptor (Bos taurus, UniProt P79266); test: Inhibition of [3H]propionyl-CCK-8 binding to Cholecystokinin type B receptor in bovine striatum; type: tissue-based
T2 sequence (P79266 whole entry): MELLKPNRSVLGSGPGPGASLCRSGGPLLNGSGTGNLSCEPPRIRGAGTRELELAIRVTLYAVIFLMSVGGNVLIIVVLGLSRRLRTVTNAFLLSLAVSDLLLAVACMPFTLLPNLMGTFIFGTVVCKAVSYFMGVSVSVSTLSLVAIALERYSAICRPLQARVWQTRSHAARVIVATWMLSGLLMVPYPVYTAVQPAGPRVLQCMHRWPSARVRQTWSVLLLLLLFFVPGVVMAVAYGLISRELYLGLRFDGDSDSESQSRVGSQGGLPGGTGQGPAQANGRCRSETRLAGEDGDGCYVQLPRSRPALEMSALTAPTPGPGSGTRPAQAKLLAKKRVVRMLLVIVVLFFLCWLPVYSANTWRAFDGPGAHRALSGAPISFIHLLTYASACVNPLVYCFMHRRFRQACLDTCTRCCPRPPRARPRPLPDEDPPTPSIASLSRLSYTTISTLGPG
In short: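 Frozen bovine striatum homogenized at 0 °C in 10 mM HEPES, 130 mM NaCl, 5 mM MgCl2, pH 7.4. Pellet (48000g) resuspended in same buffer plus PMSF and bacitracin, ~0.26 mg protein per 2 mL. Incubated 30 min at 25 °C with 0.15 nM (final) [propionyl-3H]CCK-8. GF/B filtration, scintillation counting. Nonspecific binding with 1 μM CCK-8. IC50 by log-probit; actives confirmed in duplicate.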

[5] = biological target: T1, Cholecystokinin receptor type A; test: The compound was tested in vitro for inhibition of specific [3H]propionyl-CCK-8 binding to cholecystokinin type A receptor in rat pancreatic membranes; type: cell membranes, Membrane; in short: as §2
Rattus norvegicus [6] = test: Compound was evaluated for its ability to suppress food intake in one of two meal-fed rats after intraperitoneal administration of 32 ug/kg; type: functional; in short: as §1
Rattus norvegicus [7] = test: Compound was evaluated for its ability to suppress food intake in one of two meal-fed rats after intraperitoneal administration of 14 ug/kg; type: functional; in short: as §1
Rattus norvegicus [8] = test: Compound was evaluated for its ability to suppress food intake in one of two meal-fed rats after intraperitoneal administration of […]; type: functional
Rattus norvegicus [9] = test: Compound was evaluated for its ability to suppress food intake in one of two meal-fed rats after intraperitoneal administration of 3 ug/kg; type: functional; in short: as §1
Rattus norvegicus [10] = test: Compound was evaluated for its ability to suppress food intake in one of two meal-fed rats after intraperitoneal administration of 1240 ug/kg; type: functional; in short: as §1
Rattus norvegicus [11] = test: Compound was evaluated for its ability to suppress food intake in one of two meal-fed rats after intraperitoneal administration of 10 ug/kg; type: functional; in short: as §1
[12] = Dose which caused 50% inhibition of the control intake was determined by log-probit analysis after intraperitoneal administration (CCK-8 receptor); settings: Rattus norvegicus
Rattus norvegicus [13] = test: Compound was evaluated for its ability to suppress food intake in one of two meal-fed rats after intraperitoneal administration of 20 ug/kg; type: functional; in short: as §1
Rattus norvegicus [14] = test: Compound was evaluated for its ability to suppress food intake in one of two meal-fed rats after intraperitoneal administration of 0.3 ug/kg; type: functional; in short: as §1

Row | IC50 [2] | IC50 [4] | IC50 [5] | Compound | Control (Rattus norvegicus [1]) | ED50 (Rattus norvegicus [3]) | Control (Rattus norvegicus [6]) | Control (Rattus norvegicus [9]) | also measured
1 | 161 nM | 3.4 nM |  | CSCC[C@H](NC(=O)[C@H](Cc1c[nH]c2ccccc12)NC(=O)C[C@@H]1CCCC[C@@H]1NC(=O)[C@H](Cc1ccc(S(=O)(=O)O)cc1)NC(=O)O)C(=O)N[C@@H](CC(=O)O)C(=O)N[C@@H](Cc1ccccc1)C(N)=O ({CO}-[Phe(4-SO3H)][X3]WMDF-NH2) | 80% | > 320 µmol/kg |  |  | 
2 |  | 1300 nM | 1200 nM | CSCC[C@H](NC(=O)[C@H](Cc1c[nH]c2ccccc12)NC(=O)CNC(=O)[C@H](Cc1ccc(S(=O)(=O)O)cc1)NC(=O)O)C(=O)N[C@@H](CC(=O)O)C(=O)N[C@@H](Cc1ccccc1)C(N)=O ({CO}-[Phe(4-SO3H)]GWMDF-NH2) |  |  | 69% |  | 
3 | 2.7 nM | 0.91 nM |  | CSCC[C@H](NC(=O)[C@H](Cc1c[nH]c2ccccc12)NC(=O)c1cccc(NC(=O)[C@H](Cc2ccc(S(=O)(=O)O)cc2)NC(=O)O)c1C)C(=O)N[C@@H](CC(=O)O)C(=O)N[C@@H](Cc1ccccc1)C(N)=O ({CO}-[Phe(4-SO3H)][X1]WMDF-NH2) | 5.9% | 24 µmol/kg | 44% |  | Control (Rattus norvegicus [7]): 58%; Control (Rattus norvegicus [8]): 104%
4 | 2.1 nM | 0.48 nM |  | CSCC[C@H](NC(=O)[C@H](Cc1c[nH]c2ccccc12)NC(=O)c1cccc(NC(=O)[C@H](Cc2ccc(S(=O)(=O)O)cc2)NC(=O)O)c1)C(=O)N[C@@H](CC(=O)O)C(=O)N[C@@H](Cc1ccccc1)C(N)=O ({CO}-[Phe(4-SO3H)][3Abz]WMDF-NH2) | 4% | 3 µmol/kg | 14% | 52% | 
5 | 1600 nM | 0.085 nM |  | CSCC[C@H](NC(=O)[C@H](Cc1c[nH]c2ccccc12)NC(=O)c1ccc(NC(=O)[C@H](Cc2ccc(S(=O)(=O)O)cc2)NC(=O)O)cc1)C(=O)N[C@@H](CC(=O)O)C(=O)N[C@@H](Cc1ccccc1)C(N)=O ({CO}-[Phe(4-SO3H)][4Abz]WMDF-NH2) |  | > 1240 µmol/kg |  |  | Control (Rattus norvegicus [10]): 75%
6 |  | 13 nM | 360 nM | CSCC[C@H](NC(=O)[C@H](Cc1c[nH]c2ccccc12)NC(=O)CCCCCNC(=O)[C@H](Cc1ccc(S(=O)(=O)O)cc1)NC(=O)O)C(=O)N[C@@H](CC(=O)O)C(=O)N[C@@H](Cc1ccccc1)C(N)=O ({CO}-[Phe(4-SO3H)][Ahx]WMDF-NH2) | 80% |  |  |  | 
7 |  | 4.4 nM | 0.6 nM | CSCC[C@H](NC(=O)[C@H](Cc1ccc(S(=O)(=O)O)cc1)NC(=O)O)C(=O)NCC(=O)N[C@@H](Cc1c[nH]c2ccccc12)C(=O)N[C@@H](CCSC)C(=O)N[C@@H](CC(=O)O)C(=O)N[C@@H](Cc1ccccc1)C(N)=O ({CO}-[Phe(4-SO3H)]MGWMDF-NH2) |  |  | 6% | 81% | Control (Rattus norvegicus [11]): 36%; ED50 [12]: 7 µmol/kg
8 |  | 3600 nM | 10000 nM | CSCC[C@H](NC(=O)[C@H](Cc1c[nH]c2ccccc12)NC(=O)CCNC(=O)[C@H](Cc1ccc(S(=O)(=O)O)cc1)NC(=O)O)C(=O)N[C@@H](CC(=O)O)C(=O)N[C@@H](Cc1ccccc1)C(N)=O ({CO}-[Phe(4-SO3H)][βAla]WMDF-NH2) |  |  | 108% |  | 
9 |  | 9 nM | 22 nM | CSCC[C@H](NC(=O)[C@H](Cc1c[nH]c2ccccc12)NC(=O)CCCCNC(=O)[C@H](Cc1ccc(S(=O)(=O)O)cc1)NC(=O)O)C(=O)N[C@@H](CC(=O)O)C(=O)N[C@@H](Cc1ccccc1)C(N)=O ({CO}-[Phe(4-SO3H)][Ava]WMDF-NH2) | 9% |  | 54% | 102% | 
10 |  | 1.8 nM | 4.9 nM | CSCC[C@H](NC(=O)[C@H](Cc1c[nH]c2ccccc12)NC(=O)CCCNC(=O)[C@H](Cc1ccc(S(=O)(=O)O)cc1)NC(=O)O)C(=O)N[C@@H](CC(=O)O)C(=O)N[C@@H](Cc1ccccc1)C(N)=O ({CO}-[Phe(4-SO3H)][GABA]WMDF-NH2) | 1% |  | 11% | 69% | Control (Rattus norvegicus [13]): 6%; Control (Rattus norvegicus [14]): 104%; ED50 [12]: 4.7 µmol/kg
11 | 165 nM |  |  | CSCC[C@H](NC(=O)[C@H](Cc1c[nH]c2ccccc12)NC(=O)C[C@H]1CCCC[C@@H]1NC(=O)[C@H](Cc1ccc(S(=O)(=O)O)cc1)NC(=O)O)C(=O)N[C@@H](CC(=O)O)C(=O)N[C@@H](Cc1ccccc1)C(N)=O ({CO}-[Phe(4-SO3H)][X5]WMDF-NH2) | 90% | > 320 µmol/kg |  |  | 
12 | 73 nM | 5 nM |  | CSCC[C@H](NC(=O)[C@H](Cc1c[nH]c2ccccc12)NC(=O)c1cc(NC(=O)[C@H](Cc2ccc(S(=O)(=O)O)cc2)NC(=O)O)ccc1C)C(=O)N[C@@H](CC(=O)O)C(=O)N[C@@H](Cc1ccccc1)C(N)=O ({CO}-[Phe(4-SO3H)][X4]WMDF-NH2) | 95% | > 320 µmol/kg |  |  | 
